Measured values from ChEMBL document CHEMBL3124793, “Discovery of spirofused piperazine and diazepane amides as selective histamine-3 antagonists with in vivo efficacy in a mouse model of cognition” (J Med Chem, 2014).
≈ marks a conversion by molar mass, not a printed value. Calls of active or inactive are those of the source. The rule behind the calls is not given here.

Legend:
[1] = target: Voltage-gated inwardly rectifying potassium channel KCNH2 (Homo sapiens, UniProt Q12809); assay: Inhibition of human ERG expressed in CHOK1 cells by electrophysiological analysis
[2] = Octanol-water partition coefficient, log D of the compound by shake flask HPLC analysis; format: physicochemical
Outline: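 logD between octanol and water by shake-flask with HPLC analysis.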

Histamine H3 receptor [3] = target: T1, Histamine H3 receptor (Homo sapiens, UniProt Q9Y5N1); assay: Displacement of [3H]-N-alpha-methylhistamine from human histamine H3 receptor expressed in CHOK1 cells after 1.5 hrs by scintillation proximity assay; format: cell-based, CHO-K1
Outline: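 Human H3R-CHO-K1 membranes incubated 1.5 h with test compound and [3H]-N-α-methylhistamine in SPA format; nonspecific binding defined with 10 μM imetit; bead-bound radioligand counted. Average of n > 2, standard error <50%.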

Histamine H3 receptor [4] = target: T1, Histamine H3 receptor; assay: Antagonist activity at human histamine H3 receptor long form expressed in CHOK1 cells assessed as inhibition of R-alpha-methylhistamine-induced [35S]GTPgammaS binding after 3 hrs by scintillation proximity assay; format: functional, cell-based, CHO-K1
Outline: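 Membranes from CHO-K1 cells stably expressing human H3R long form (445 aa) incubated 3 h with test compound, 25 nM R-α-methylhistamine, 10 μM GDP, 0.2 nM [35S]GTPγS and WGA PVT SPA beads; bead-bound [35S]GTPγS counted by scintillation. Average of n > 2, standard error <20%.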

[5] = Intrinsic clearance in rat liver microsomes; format: ADME; settings: read-out: CLH
[6] = Intrinsic clearance in human liver microsomes; format: ADME; settings: read-out: CLH
Outline: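 Human liver microsomal clearance, expressed as μL/min/mg.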

[7] = Percentage unbound in rat plasma; format: ADME, cell-free
Outline: (§1)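 Plasma protein binding in human or rat plasma, expressed as percent free.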

[8] = Apparent permeability from apical to basolateral side in MDCK cells; format: ADME, cell-based, Canis lupus familiaris; settings: dog
Outline: (§2)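 MDCK monolayers; A-to-B Papp in 1 × 10⁻⁶ cm/s; efflux taken as ratio of A-to-B Papp over B-to-A Papp.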

[9] = Percentage unbound in human plasma; format: ADME, cell-free; outline: as §1
[10] = Equilibrium solubility of the compound at pH 7.4; format: physicochemical; settings: buffer
Rattus norvegicus [11] = assay: […] clearance in rat at 1.8 umol/kg, iv; format: ADME, organism-based; settings: in vivo
Outline: (§3)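 IV dosing in male fasted rats, doses in μmol/kg; mean Vss, half-life and clearance derived; number of rats per compound reported.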

[12] = Half life in rat at 1.8 umol/kg, iv; format: ADME, organism-based; settings: in vivo; outline: as §3
[13] = Volume of distribution at steady state in rat at 1.8 umol/kg, iv; format: ADME, organism-based; settings: in vivo, read-out: Vdss; outline: as §3
MDCK = assay: Efflux ratio of apparent permeability from apical to basolateral side over basolateral to apical side in MDCK cells; format: ADME, cell-based, Canis lupus familiaris; settings: dog; outline: as §2
Rattus norvegicus [14] = assay: […] clearance in rat at 2.1 umol/kg, iv; format: ADME, organism-based; settings: in vivo; outline: as §3
[15] = Half life in rat at 2.1 umol/kg, iv; format: ADME, organism-based; settings: in vivo; outline: as §3
[16] = Volume of distribution at steady state in rat at 2.1 umol/kg, iv; format: ADME, organism-based; settings: in vivo, read-out: Vdss; outline: as §3
Histamine H3 receptor [17] = target: T1, Histamine H3 receptor; assay: Inverse agonist activity at human histamine H3 receptor long form expressed in CHOK1 cells assessed as reduction in [35S]GTPgammaS binding after 3 hrs by scintillation proximity assay; format: functional, cell-based; settings: CHO-K1
Outline: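 Basal [35S]GTPγS binding, without agonist stimulation, to membranes expressing recombinant human H3R.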

Rattus norvegicus [18] = assay: […] clearance in rat at 2.3 umol/kg, iv; format: ADME, organism-based; settings: in vivo; outline: as §3
[19] = Half life in rat at 2.3 umol/kg, iv; format: ADME, organism-based; settings: in vivo; outline: as §3
[20] = Volume of distribution at steady state in rat at 2.3 umol/kg, iv; format: ADME, organism-based; settings: in vivo, read-out: Vdss; outline: as §3
Rattus norvegicus [21] = assay: […] clearance in rat at 3.5 umol/kg, iv; format: ADME, organism-based; settings: in vivo; outline: as §3
[22] = Half life in rat at 3.5 umol/kg, iv; format: ADME, organism-based; settings: in vivo; outline: as §3
[23] = Volume of distribution at steady state in rat at 3.5 umol/kg, iv; format: ADME, organism-based; settings: in vivo, read-out: Vdss
Outline: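 Male fasted rats given a single IV dose. Volume of distribution taken as the mean from plasma sampling after the IV dose. Animals per compound: 1 to 7.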

Voltage-gated inwardly rectifying potassium channel KCNH2, sequence (Q12809 whole entry): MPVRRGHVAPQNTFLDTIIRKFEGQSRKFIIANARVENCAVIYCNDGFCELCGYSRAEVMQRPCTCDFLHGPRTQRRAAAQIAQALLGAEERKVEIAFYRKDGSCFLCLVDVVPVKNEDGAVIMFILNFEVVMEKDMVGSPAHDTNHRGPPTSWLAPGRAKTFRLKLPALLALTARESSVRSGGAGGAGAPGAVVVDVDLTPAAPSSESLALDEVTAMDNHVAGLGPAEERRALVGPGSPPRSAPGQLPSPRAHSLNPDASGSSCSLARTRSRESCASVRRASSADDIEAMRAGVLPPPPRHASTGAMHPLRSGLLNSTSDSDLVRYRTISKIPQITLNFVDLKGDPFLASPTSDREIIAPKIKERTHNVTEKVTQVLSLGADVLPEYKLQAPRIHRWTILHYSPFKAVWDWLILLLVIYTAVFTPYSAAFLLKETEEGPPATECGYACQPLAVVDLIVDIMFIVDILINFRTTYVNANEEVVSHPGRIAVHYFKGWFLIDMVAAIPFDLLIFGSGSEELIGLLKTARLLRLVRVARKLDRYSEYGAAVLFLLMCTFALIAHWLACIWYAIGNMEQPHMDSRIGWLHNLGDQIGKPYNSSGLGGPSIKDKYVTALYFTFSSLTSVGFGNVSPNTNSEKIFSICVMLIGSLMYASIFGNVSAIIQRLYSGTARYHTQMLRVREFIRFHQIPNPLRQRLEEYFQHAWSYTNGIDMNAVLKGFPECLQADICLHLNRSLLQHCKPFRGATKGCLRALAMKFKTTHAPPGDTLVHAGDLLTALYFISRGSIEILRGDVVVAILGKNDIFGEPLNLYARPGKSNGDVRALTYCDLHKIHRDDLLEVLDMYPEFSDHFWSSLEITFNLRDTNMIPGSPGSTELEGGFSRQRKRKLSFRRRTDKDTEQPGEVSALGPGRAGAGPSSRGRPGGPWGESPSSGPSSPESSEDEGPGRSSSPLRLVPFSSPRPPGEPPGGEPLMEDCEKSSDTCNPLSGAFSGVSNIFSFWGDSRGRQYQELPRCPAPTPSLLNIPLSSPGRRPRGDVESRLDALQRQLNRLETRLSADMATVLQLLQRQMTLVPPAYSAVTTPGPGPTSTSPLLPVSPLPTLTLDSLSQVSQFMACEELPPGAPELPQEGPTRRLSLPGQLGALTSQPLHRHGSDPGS
T1 sequence (Q9Y5N1 whole entry): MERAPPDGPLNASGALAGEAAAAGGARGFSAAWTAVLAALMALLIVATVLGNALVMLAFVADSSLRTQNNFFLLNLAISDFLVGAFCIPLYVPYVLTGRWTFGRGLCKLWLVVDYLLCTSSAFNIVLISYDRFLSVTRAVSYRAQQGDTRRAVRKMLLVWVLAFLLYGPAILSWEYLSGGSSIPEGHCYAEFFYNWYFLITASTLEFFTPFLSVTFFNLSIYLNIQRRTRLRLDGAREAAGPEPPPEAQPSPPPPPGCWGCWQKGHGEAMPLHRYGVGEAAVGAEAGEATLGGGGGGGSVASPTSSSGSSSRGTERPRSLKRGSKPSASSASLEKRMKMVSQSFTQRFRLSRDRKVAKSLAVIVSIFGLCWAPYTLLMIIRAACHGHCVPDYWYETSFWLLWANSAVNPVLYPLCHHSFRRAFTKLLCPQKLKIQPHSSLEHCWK

logD [2]	Ki (Histamine H3 receptor [3])	IC50 (Histamine H3 receptor [4])	Structure (SMILES)	IC50 [1]	other results
2.09	–	–	O=C(c1ccccc1)N1CCC2(CC1)CC(C(=O)N1CCN(C3CCC3)CC1)C2	> 33 µM	–
-1.78	–	0.014 µM	CC(C)N1CCCN(C(=O)C2CC3(CCN(C4CCOCC4)CC3)C2)CC1	–	–
1.63	–	0.012 µM	CC(C)N1CCCN(C(=O)C2CC3(CCN(C(=O)c4ccccc4)CC3)C2)CC1	> 33 µM	–
0.74	0.026 µM	0.012 µM	O=C(C1CC12CCN(C1CCOCC1)CC2)N1CCN(C2CCCCC2)CC1 (racemic)	–	–
0.8	–	0.0032 µM	CC(C)S(=O)(=O)N1CCC2(CCN(C(=O)N3CCCN(C4CCC4)CC3)C2)CC1	> 33 µM	CL (Rattus norvegicus [11]): 53 mL/min/kg; half-life [12]: 36 min; Vd [13]: 2.1 L/kg; microsomal CLint [5]: 34 µL/min/mg; microsomal CLint [6]: 20 µL/min/mg; Ratio (MDCK): 6; Papp A→B [8]: 7.8 ×10⁻⁶ cm/s; solubility thermodynamic [10]: > 500 µM
-0.87	–	0.032 µM	CC(C)N1CCN(C(=O)N2CCC3(CCN(C4CCOCC4)CC3)C2)CC1	> 33 µM	–
–	0.019 µM	–	O=C(C1CC12CCN(C1CCCCC1)CC2)N1CCN(C2CCCCC2)CC1 (racemic)	20.8 µM	microsomal CLint [5]: 31 µL/min/mg; microsomal CLint [6]: 14 µL/min/mg; Ratio (MDCK): > 2; fraction unbound [7]: 0.62; Papp A→B [8]: < 1.7 ×10⁻⁶ cm/s; fraction unbound [9]: 0.81; solubility thermodynamic [10]: > 500 µM
-0.74	0.0003 µM	0.0017 µM	CC(C)N1CCN(C(=O)C2CC3(CCN(C4CCOCC4)CC3)C2)CC1	–	CL (Rattus norvegicus [14]): 78 mL/min/kg; half-life [15]: 702 min; Vd [16]: 64 L/kg; microsomal CLint [5]: < 4 µL/min/mg; microsomal CLint [6]: < 4 µL/min/mg; Papp A→B [8]: 3.6 ×10⁻⁶ cm/s; solubility thermodynamic [10]: > 500 µM
2.27	–	0.021 µM	O=C(N1CCN(C2CCC2)CC1)N1CCC2(CCN(S(=O)(=O)c3ccccc3)CC2)C1	–	–
-0.46	–	0.0063 µM	O=C(C1CC2(CCN(C3CCOCC3)CC2)C1)N1CCN2CCCCC2C1 (stereo not drawn)	–	–
–	0.0014 µM	–	O=C(C1CC12CCN(C1CCOCC1)CC2)N1CCN(C2CCCC2)CC1 (racemic)	–	microsomal CLint [5]: 43 µL/min/mg; microsomal CLint [6]: 7.2 µL/min/mg; fraction unbound [7]: 0.65; Papp A→B [8]: < 2.2 ×10⁻⁶ cm/s; fraction unbound [9]: 0.5; solubility thermodynamic [10]: > 500 µM
-1	0.439 µM	0.36 µM	O=C(C1CC12CCNCC2)N1CCN(C2CCCCC2)CC1 (racemic)	> 33 µM	–
–	1.3 µM	1.1 µM	CN1CCN(C(=O)C2CC23CCN(C2CCOCC2)CC3)CC1 (racemic)	–	–
–	0.065 µM	–	O=C(C1CC12CCN(C1CCOCC1)CC2)N1CCN(C2CCCCCC2)CC1 (racemic)	–	–
1.62	–	0.018 µM	O=C(c1ccccc1)N1CCC2(CCCN(C(=O)N3CCCN(C4CCC4)CC3)C2)CC1	–	–
–	0.011 µM	–	O=C(C1CC12CCN(C1CCOCC1)CC2)N1CCN(C2CC2)CC1 (racemic)	–	microsomal CLint [5]: 20 µL/min/mg; microsomal CLint [6]: < 4 µL/min/mg; Papp A→B [8]: 8.4 ×10⁻⁶ cm/s; solubility thermodynamic [10]: > 500 µM
–	> 10 µM	–	O=C(C1CC12CCC(C1CCCCC1)CC2)N1CCN(C2CCC2)CC1 (racemic)	–	solubility thermodynamic [10]: 1 µM (≈ 0.359 µg/mL)
–	0.067 µM	0.066 µM	O=C(C1CC12CCN(C1CCC1)CC2)N1CCN(C2CCOCC2)CC1 (racemic)	–	–
0.23	–	0.0044 µM	O=C(N1CCCN(C2CCC2)CC1)N1CCC2(CCCN(C3CCOCC3)C2)C1 (stereo not drawn)	> 33 µM	–
–	–	0.34 µM	O=C(c1ccccc1)N1CCC2(CC1)CCN(C(=O)C1CCN(C3CCC3)CC1)C2	–	–

logD [2]	Ki (Histamine H3 receptor [3])	IC50 (Histamine H3 receptor [4])	Structure (SMILES)	IC50 [1]	other results
1.01	–	0.004 µM	O=C(c1ccccc1)N1CCCC2(CCN(C(=O)N3CCCN(C4CCC4)CC3)C2)C1 (stereo not drawn)	–	–
1.71	–	0.0027 µM	O=C(N1CCCN(C2CCC2)CC1)N1CCC2(CCN(S(=O)(=O)c3ccccc3)CC2)C1	> 33 µM	–
2.81	0.103 µM	–	O=C(C1CC12CCN(Cc1ccccc1)CC2)N1CCN(C2CCCCC2)CC1 (racemic)	–	–
-1.09	0.0084 µM	–	O=C(C1CC12CCN(C1CCOCC1)CC2)N1CCN(c2ccncc2)CC1 (racemic)	–	–
3.25	–	0.066 µM	O=C(C1CC2(CCN(c3ccccc3)CC2)C1)N1CCN(C2CCC2)CC1	> 33 µM	–
3.63	1.67 µM	–	O=C(C1CC12CCN(c1ccccc1)CC2)N1CCN(C2CCCCC2)CC1 (racemic)	–	–
0.74	0.047 µM	0.019 µM	CC(C)N1CCC2(CC1)CC2C(=O)N1CCN(C2CCCCC2)CC1 (racemic)	–	–
1.74	–	0.0065 µM	O=C(N1CCCN(C2CCC2)CC1)N1CCC2(CCCN(S(=O)(=O)c3ccccc3)C2)C1 (stereo not drawn)	> 33 µM	–
0.24	0.0013 µM	0.0036 µM	O=C(C1CC12CCN(C1CCOCC1)CC2)N1CCN(C2CCC2)CC1 (racemic)	–	microsomal CLint [5]: < 4 µL/min/mg; microsomal CLint [6]: 29 µL/min/mg; fraction unbound [7]: 0.8; Papp A→B [8]: 3.9 ×10⁻⁶ cm/s; fraction unbound [9]: 0.91; solubility thermodynamic [10]: > 500 µM; Activity (Histamine H3 receptor [17]): Active
0.75	–	0.0016 µM	O=C(C1CC2(CCN(C3CCOCC3)CC2)C1)N1CCN(C2CCCCC2)CC1	–	–
–	0.021 µM	0.016 µM	O=C(C1CC12CCN(CCc1ccccc1)CC2)N1CCN(C2CCCCC2)CC1 (racemic)	–	–
1.22	–	0.0036 µM	O=C(c1ccccc1)N1CCC2(CC1)CCN(C(=O)N1CCCN(C3CCC3)CC1)C2	> 33 µM	–
1.8	–	0.013 µM	O=C(c1ccccc1)N1CCC2(CC1)CCN(C(=O)N1CCN(C3CCC3)CC1)C2	> 33 µM	CL (Rattus norvegicus [18]): 91 mL/min/kg; half-life [19]: 66 min; Vd [20]: 3.7 L/kg; microsomal CLint [5]: 25 µL/min/mg; microsomal CLint [6]: 18 µL/min/mg; Ratio (MDCK): 4.5; Papp A→B [8]: 8.8 ×10⁻⁶ cm/s; solubility thermodynamic [10]: > 500 µM
-0.89	–	0.0008 µM	O=C(C1CC2(CCN(C3CCOCC3)CC2)C1)N1CCCN(C2CCC2)CC1	–	–
-0.19	–	0.14 µM	CC(C)N1CCN(C(=O)N2CCC3(CCCN(C4CCOCC4)C3)C2)CC1 (stereo not drawn)	> 33 µM	–
0.18	0.003 µM	0.017 µM	O=C(C1CC12CCN(C1CCOCC1)CC2)N1CCCN(C2CCC2)CC1 (racemic)	–	–
1.09	0.055 µM	0.083 µM	O=C(C1CC12CCN(c1ccncc1)CC2)N1CCN(C2CCCCC2)CC1 (racemic)	–	–
0.97	–	0.011 µM	CS(=O)(=O)N1CCC2(CC1)CC(C(=O)N1CCN(C3CCC3)CC1)C2	–	CL (Rattus norvegicus [21]): 69.8 mL/min/kg; half-life [22]: 24 min; Vd [23]: 1.4 L/kg; microsomal CLint [5]: 16 µL/min/mg; microsomal CLint [6]: 8.3 µL/min/mg; Papp A→B [8]: 19 ×10⁻⁶ cm/s; fraction unbound [9]: 0.67; solubility thermodynamic [10]: > 500 µM
–	0.097 µM	0.9 µM	CC(C)N1CCN(C(=O)N2CC3(CCN(C4CCOCC4)CC3)C2)CC1	–	–

Structure (SMILES)	logD [2]	Ki (Histamine H3 receptor [3])	IC50 (Histamine H3 receptor [4])	IC50 [1]	other results
CC(C)N1CCN(C(=O)[C@@H]2CC23CCN(C2CCOCC2)CC3)CC1	-0.35	0.016 µM	0.087 µM	–	–
CC(C)N1CCN(C(=O)C2CC23CCN(C2CCOCC2)CC3)CC1 (racemic)	–	0.003 µM	0.0032 µM	–	microsomal CLint [5]: 24 µL/min/mg; microsomal CLint [6]: < 4 µL/min/mg; fraction unbound [7]: 0.69; Papp A→B [8]: 5.4 ×10⁻⁶ cm/s; fraction unbound [9]: 0.87; solubility thermodynamic [10]: > 500 µM
